This passage reports MIC results from ChEMBL document CHEMBL1649395, “Synthesis and antibacterial activity of novel ketolides with 11,12-sulfur contained aryl alkyl side chains” (2011).

≈ marks a conversion by molar mass, not a printed value. Where only a bound is given, the exact number is not on record here.

Format in all cases: functional
For test [1], the system named is Streptococcus pyogenes. In words: Antibacterial activity against erythromycin-susceptible Streptococcus pyogenes 07U084 by broth microdilution method. A digest of the protocol:
(§1)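 Strains were ATCC reference strains or clinical isolates from China's national antimicrobial resistance surveillance network (MOHNARIN). In vitro activity was measured by broth microdilution following NCCLS recommendations. Results are reported as minimum inhibitory concentration (MIC) in mg/L.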
(Broth dilution looks for growth in wells or tubes with falling amounts of substance.)

The test system of test [2] is Staphylococcus epidermidis. In words: Antibacterial activity against methicillin-susceptible Staphylococcus epidermidis 07C134 by broth microdilution method. The method, boiled down:
(§2)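 Clinical isolates were supplied by China's Ministry of Health National Antimicrobial Resistance Investigation Net (MOHNARIN). Activity was reported as minimum inhibitory concentration (MIC), determined by broth microdilution following NCCLS recommendations.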

Test [3] has as its system Haemophilus influenzae. In words: Antibacterial activity against erythromycin-susceptible Haemophilus influenzae ATCC 49247 by broth microdilution method. The method, boiled down: as §1
The subject of test [4] is Streptococcus pyogenes. In words: Antibacterial activity against erythromycin-resistant Streptococcus pyogenes 03-233 by broth microdilution method. A digest of the protocol: as §2
For test [5], the system named is Staphylococcus epidermidis. In words: Antibacterial activity against methicillin-susceptible Staphylococcus epidermidis 07T202 by broth microdilution method. A digest of the protocol:
as §1

The subject of test [6] is Streptococcus pyogenes. In words: Antibacterial activity against erythromycin-resistant Streptococcus pyogenes 01-533 by broth microdilution method. A digest of the protocol:
as §2

The subject of test [7] is Haemophilus influenzae. In words: Antibacterial activity against erythromycin-susceptible Haemophilus influenzae 07O114 by broth microdilution method. The method, boiled down: as §1
For test [8], the system named is Staphylococcus epidermidis. Put plainly: Antibacterial activity against methicillin-resistant Staphylococcus epidermidis 07R066 by broth microdilution method. The method, boiled down:
as §2

Test [9] relates to Streptococcus pneumoniae. Put plainly: Antibacterial activity against erythromycin-resistant Streptococcus pneumoniae 07P390 by broth microdilution method. The method, boiled down:
as §2

The test system of test [10] is Staphylococcus aureus. Put plainly: Antibacterial activity against methicillin-susceptible Staphylococcus aureus ATCC 29213 by broth microdilution method. The method, boiled down:
as §1

Test [11] has as its system Haemophilus influenzae. Put plainly: Antibacterial activity against erythromycin-susceptible Haemophilus influenzae 07O394 by broth microdilution method. A digest of the protocol: as §1
In test [12] the test system is Streptococcus pneumoniae. Put plainly: Antibacterial activity against erythromycin-resistant Streptococcus pneumoniae 07D201 by broth microdilution method. The method, boiled down:
as §2

Test [13] concerns Staphylococcus epidermidis. Put plainly: Antibacterial activity against methicillin-resistant Staphylococcus epidermidis 07A066 by broth microdilution method. A digest of the protocol: as §2
Test [14] concerns Streptococcus pyogenes. Put plainly: Antibacterial activity against erythromycin-susceptible Streptococcus pyogenes 07U086 by broth microdilution method. The method, boiled down:
as §1

For test [15], the system named is Staphylococcus aureus. In words: Antibacterial activity against methicillin-susceptible Staphylococcus aureus ANS46 by broth microdilution method. The method, boiled down:
as §1

Test [16] relates to Streptococcus pneumoniae. Put plainly: Antibacterial activity against erythromycin-susceptible Streptococcus pneumoniae 07H252 by broth microdilution method. A digest of the protocol: as §1
In test [17] the test system is Streptococcus pneumoniae. Put plainly: Antibacterial activity against erythromycin-susceptible Streptococcus pneumoniae ATCC 49619 by broth microdilution method. The method, boiled down: as §1
Test [18] concerns Haemophilus influenzae. In words: Antibacterial activity against erythromycin-susceptible Haemophilus influenzae 07O339 by broth microdilution method. The method, boiled down: as §1

As to `CC[C@H]1OC(=O)[C@H](C)C(=O)[C@H](C)[C@@H](O[C@@H]2O[C@H](C)C[C@H](N(C)C)[C@H]2O)[C@@](C)(OC)C[C@@H](C)C(=O)[C@H](C)[C@H]2N(CCCSc3nc(C)cc(C)n3)C(=O)O[C@]12C`, the MIC in test [1] is 0.125 µg/mL (≈ 0.158 µM); in test [2], 0.5 µg/mL (≈ 0.63 µM); in test [3], 4 µg/mL (≈ 5.04 µM); in test [4] it was more than 32 µg/mL; in [5], more than 32 µg/mL; in [6], 2 µg/mL (≈ 2.52 µM). Besides, the MIC is 8 µg/mL (≈ 10.1 µM) in [7]; 0.5 µg/mL (≈ 0.63 µM) in test [8]; 1 µg/mL (≈ 1.26 µM) in [9]; 0.5 µg/mL (≈ 0.63 µM) in test [10]; 8 µg/mL (≈ 10.1 µM) in [11]; more than 32 µg/mL in test [12]. Besides, the MIC is 0.5 µg/mL (≈ 0.63 µM) in test [13]; 0.125 µg/mL (≈ 0.158 µM) in test [14]; more than 32 µg/mL in test [15]; 2 µg/mL (≈ 2.52 µM) in test [16]; 0.062 µg/mL (≈ 0.0782 µM) in [17]; 4 µg/mL (≈ 5.04 µM) in test [18].
For `CC[C@H]1OC(=O)[C@H](C)C(=O)[C@H](C)[C@@H](O[C@@H]2O[C@H](C)C[C@H](N(C)C)[C@H]2O)[C@@](C)(OC)C[C@@H](C)C(=O)/C(C)=C/[C@]1(C)OC(=O)NCCCSc1ncnc2[nH]ncc12`, the MIC was 0.25 µg/mL (≈ 0.311 µM) in [1]; 0.5 µg/mL (≈ 0.621 µM) in [2]; more than 16 µg/mL in [3]; more than 16 µg/mL in test [4]; more than 16 µg/mL in test [5]; 8 µg/mL (≈ 9.94 µM) in [6]. Also, the MIC in test [7] was more than 16 µg/mL; in test [8], 0.5 µg/mL (≈ 0.621 µM); in test [9], 16 µg/mL (≈ 19.9 µM); in test [10] it was 0.5 µg/mL (≈ 0.621 µM); in test [11], more than 16 µg/mL; in test [12], more than 16 µg/mL. For the same compound, the MIC was 0.5 µg/mL (≈ 0.621 µM) in test [13]; 0.25 µg/mL (≈ 0.311 µM) in test [14]; more than 16 µg/mL in test [15]; 8 µg/mL (≈ 9.94 µM) in [16]; 0.5 µg/mL (≈ 0.621 µM) in [17]; more than 16 µg/mL in [18].
`CC[C@H]1OC(=O)[C@H](C)C(=O)[C@H](C)[C@@H](O[C@@H]2O[C@H](C)C[C@H](N(C)C)[C@H]2O)[C@@](C)(OC)C[C@@H](C)C(=O)[C@H](C)[C@H]2N(CCCSc3nccs3)C(=O)O[C@]12C`: the MIC in [1] is not above 0.016 µg/mL; in test [2], 0.125 µg/mL (≈ 0.162 µM); in test [3], 4 µg/mL (≈ 5.19 µM); in [4], more than 32 µg/mL; in test [5], more than 32 µg/mL; in test [6] it was 0.5 µg/mL (≈ 0.649 µM). Moreover, the MIC in test [7] is 4 µg/mL (≈ 5.19 µM); in test [8], 0.062 µg/mL (≈ 0.0805 µM); in [9], 0.25 µg/mL (≈ 0.325 µM); in test [10], 0.125 µg/mL (≈ 0.162 µM); in [11] it was 4 µg/mL (≈ 5.19 µM); in test [12], more than 32 µg/mL. For the same compound, the MIC is 0.125 µg/mL (≈ 0.162 µM) in [13]; not above 0.016 µg/mL in test [14]; more than 32 µg/mL in test [15]; 0.5 µg/mL (≈ 0.649 µM) in test [16]; 0.031 µg/mL (≈ 0.0403 µM) in test [17]; 4 µg/mL (≈ 5.19 µM) in test [18].
With `CC[C@H]1OC(=O)[C@H](C)C(=O)[C@H](C)[C@@H](O[C@@H]2O[C@H](C)C[C@H](N(C)C)[C@H]2O)[C@](C)(OC)C[C@@H](C)C(=O)[C@H](C)[C@H]2N(CCCCn3cnc(-c4cccnc4)c3)C(=O)O[C@]12C` [TELITHROMYCIN], the MIC was 0.062 µg/mL (≈ 0.0764 µM) in [1]; 0.125 µg/mL (≈ 0.154 µM) in test [2]; 4 µg/mL (≈ 4.93 µM) in test [3]; 2 µg/mL (≈ 2.46 µM) in [4]; more than 16 µg/mL in test [5]; 0.25 µg/mL (≈ 0.308 µM) in test [6]. Moreover, the MIC in test [7] was determined as 4 µg/mL (≈ 4.93 µM); in [8], 0.125 µg/mL (≈ 0.154 µM); in test [9], 0.031 µg/mL (≈ 0.0382 µM); in [10], 0.125 µg/mL (≈ 0.154 µM); in test [11], 4 µg/mL (≈ 4.93 µM); in test [12], 1 µg/mL (≈ 1.23 µM). Also, the MIC in test [13] was 0.125 µg/mL (≈ 0.154 µM); in test [14], 0.062 µg/mL (≈ 0.0764 µM); in test [15], more than 16 µg/mL; in test [16], 0.062 µg/mL (≈ 0.0764 µM); in [17] it was 0.031 µg/mL (≈ 0.0382 µM); in test [18], 4 µg/mL (≈ 4.93 µM).
Take `CC[C@H]1OC(=O)[C@H](C)C(=O)[C@H](C)[C@@H](O[C@@H]2O[C@H](C)C[C@H](N(C)C)[C@H]2O)[C@@](C)(OC)C[C@@H](C)C(=O)[C@H](C)[C@H]2N(CCCSc3ccoc3C)C(=O)O[C@]12C`: the MIC in test [1] was 0.125 µg/mL (≈ 0.163 µM); in test [2], 0.25 µg/mL (≈ 0.326 µM); in test [3], 16 µg/mL (≈ 20.9 µM); in test [4] it was more than 16 µg/mL; in test [5], more than 16 µg/mL; in test [6], 0.5 µg/mL (≈ 0.652 µM). Besides, the MIC was 8 µg/mL (≈ 10.4 µM) in test [7]; 0.25 µg/mL (≈ 0.326 µM) in test [8]; 0.25 µg/mL (≈ 0.326 µM) in test [9]; 0.25 µg/mL (≈ 0.326 µM) in test [10]; 16 µg/mL (≈ 20.9 µM) in test [11]; more than 16 µg/mL in test [12]. In addition, the MIC in test [13] is 0.25 µg/mL (≈ 0.326 µM); in test [14], 0.125 µg/mL (≈ 0.163 µM); in test [15] it was more than 16 µg/mL; in [16], 1 µg/mL (≈ 1.3 µM); in test [17] it was 0.031 µg/mL (≈ 0.0404 µM); in test [18] it was 16 µg/mL (≈ 20.9 µM).
